Measurements as given in ChEMBL document CHEMBL3585325, “Discovery of (1R,2S)-2-{[(2,4-Dimethylpyrimidin-5-yl)oxy]methyl}-2-(3-fluorophenyl)-N-(5-fluoropyridin-2-yl)cyclopropanecarboxamide (E2006): A Potent and Efficacious Oral Orexin Receptor Antagonist” (J Med Chem, 2015).

Legend:
[1] = Drug uptake in C57BL/6NCrlCrlj mouse CSF at 10 mg/kg, po administered as single dose measured after 1 hr by LC-MS/MS analysis; type: ADME, organism-based, Cerebrospinal fluid; details: read-out: Drug uptake
Outline: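 Male C57BL/6NCrlCrlj mice given a single 10 mg/kg oral dose as a suspension in 0.5% aqueous methylcellulose. At 1 or 3 h, under pentobarbital anesthesia, CSF was taken from the cisterna magna and then blood from the abdominal aorta (spun to plasma). Samples were acetonitrile-precipitated with deuterated internal standard and run by LC-MS/MS. Values are mean with SEM.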

Mus musculus [2] = experiment: Sleep promoting activity in C57BL/6NCrlCrlj mouse assessed as reduction in wakefulness time at 10 mg/kg, po administered immediately prior to beginning of dark cycle measured during first 3 hrs after drug administration by electroencephalogram/electromyogram analysis (reference value: 116.7 min); type: functional
Outline: (§1)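 Male C57BL/6NCrlCrlj mice implanted with EEG/EMG electrodes were dosed orally in 10% Cremophor EL, 5% DMSO in saline just before lights-off (ZT12) and recorded from ZT12 to ZT20. Group sizes were n=6 dosed and n=7 vehicle. Stages were scored by software with blinded visual confirmation; cumulative first-3-h times are mean with SEM. Dunnett's test was run after one-way ANOVA.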

Mus musculus [3] = experiment: Sleep promoting activity in C57BL/6NCrlCrlj mouse assessed as increase in non-REM sleep at 10 mg/kg, po administered immediately prior to beginning of dark cycle measured during first 3 hrs after drug administration by electroencephalogram/electromyogram analysis (reference value: 62.6 min); type: functional; outline: as §1
Mus musculus [4] = experiment: Sleep promoting activity in C57BL/6NCrlCrlj mouse assessed as increase in non-REM sleep at 30 mg/kg, po administered immediately prior to beginning of dark cycle measured during first 3 hrs after drug administration by electroencephalogram/electromyogram analysis (reference value: 62.6 min); type: functional; outline: as §1
Cytochrome P450 2C8 = target: T1, Cytochrome P450 2C8 (Homo sapiens, UniProt P10632); experiment: Inhibition of CYP2C8 in human liver microsomes using rosiglitazone as susbtrate incubated for 30 mins prior to substrate addition for 10 mins by LC-MS/MS analysis; type: ADME
T1 sequence (P10632 whole entry): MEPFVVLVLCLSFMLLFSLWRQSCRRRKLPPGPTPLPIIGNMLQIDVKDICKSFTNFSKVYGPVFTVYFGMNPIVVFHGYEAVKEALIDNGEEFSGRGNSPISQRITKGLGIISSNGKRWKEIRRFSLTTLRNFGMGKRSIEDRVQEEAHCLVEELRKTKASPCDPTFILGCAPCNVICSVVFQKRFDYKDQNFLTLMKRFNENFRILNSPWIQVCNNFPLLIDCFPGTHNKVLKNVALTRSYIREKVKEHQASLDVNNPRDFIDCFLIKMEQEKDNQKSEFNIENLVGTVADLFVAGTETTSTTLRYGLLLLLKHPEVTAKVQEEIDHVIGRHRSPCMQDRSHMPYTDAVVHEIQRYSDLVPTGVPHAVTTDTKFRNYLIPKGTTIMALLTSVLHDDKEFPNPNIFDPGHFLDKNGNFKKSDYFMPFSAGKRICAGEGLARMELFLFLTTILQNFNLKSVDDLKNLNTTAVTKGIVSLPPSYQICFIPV

Cytochrome P450 2C19 = Cytochrome P450 2C19 (Homo sapiens, UniProt P33261); experiment: Inhibition of CYP2C19 in human liver microsomes using S-mephenytoin as susbtrate incubated for 30 mins prior to substrate addition for 10 mins by LC-MS/MS analysis; type: ADME
Cytochrome P450 2C19, sequence (P33261 whole entry): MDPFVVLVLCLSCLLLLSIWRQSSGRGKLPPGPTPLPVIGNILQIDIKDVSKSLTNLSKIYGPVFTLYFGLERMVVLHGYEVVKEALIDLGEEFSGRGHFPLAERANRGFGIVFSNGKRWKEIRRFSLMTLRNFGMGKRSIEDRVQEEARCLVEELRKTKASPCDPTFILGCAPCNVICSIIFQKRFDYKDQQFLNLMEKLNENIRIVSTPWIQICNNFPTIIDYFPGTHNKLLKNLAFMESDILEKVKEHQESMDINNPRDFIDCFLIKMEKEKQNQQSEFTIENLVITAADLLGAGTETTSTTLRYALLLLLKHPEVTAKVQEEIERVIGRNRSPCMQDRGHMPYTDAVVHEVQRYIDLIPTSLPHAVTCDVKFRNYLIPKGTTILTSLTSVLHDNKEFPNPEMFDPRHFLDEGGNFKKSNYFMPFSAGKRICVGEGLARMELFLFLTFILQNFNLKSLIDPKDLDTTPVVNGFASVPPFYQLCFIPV

Cytochrome P450 2D6 = Cytochrome P450 2D6 (Homo sapiens, UniProt P10635); experiment: Inhibition of CYP2D6 in human liver microsomes using bufuralol as susbtrate incubated for 30 mins prior to substrate addition for 10 mins by LC-MS/MS analysis; type: ADME
Cytochrome P450 2D6, sequence (P10635 whole entry): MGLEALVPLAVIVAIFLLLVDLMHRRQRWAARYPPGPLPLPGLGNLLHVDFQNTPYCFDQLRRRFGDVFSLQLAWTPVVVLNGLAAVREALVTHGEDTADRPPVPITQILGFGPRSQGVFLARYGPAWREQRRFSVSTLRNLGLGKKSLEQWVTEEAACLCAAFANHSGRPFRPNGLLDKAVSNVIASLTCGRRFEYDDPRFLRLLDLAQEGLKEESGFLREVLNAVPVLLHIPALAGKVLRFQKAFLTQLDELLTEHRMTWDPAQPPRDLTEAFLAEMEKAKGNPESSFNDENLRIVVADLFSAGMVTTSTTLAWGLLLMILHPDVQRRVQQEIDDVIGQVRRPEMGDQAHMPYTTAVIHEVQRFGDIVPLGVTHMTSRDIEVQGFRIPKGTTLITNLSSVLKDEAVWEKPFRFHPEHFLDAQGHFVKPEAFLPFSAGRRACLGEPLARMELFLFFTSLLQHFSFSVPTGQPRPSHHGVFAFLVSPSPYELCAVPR

Mus musculus [5] = experiment: Sleep promoting activity in C57BL/6NCrlCrlj mouse assessed as reduction in wakefulness time at 30 mg/kg, po administered immediately prior to beginning of dark cycle measured during first 3 hrs after drug administration by electroencephalogram/electromyogram analysis (reference value: 116.7 min); type: functional; outline: as §1
[6] = Volume of distribution at steady state in C57BL/6NCrlCrlj mouse at 1 mg/kg, iv by LC-MS/MS analysis; type: ADME, organism-based; details: in vivo, read-out: Vdss
Outline: (§2)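 Male C57BL/6NCrlCrlj mice dosed intravenously at 1 mg/kg in 10% DMSO in water. Blood was taken from the tail vein at set time points and spun to plasma. Concentrations were measured by LC-MS/MS (MRM, positive mode) against a 1/x²-weighted standard curve with internal standard. Parameters came from noncompartmental analysis.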

[7] = AUC (0 to infinity) in C57BL/6NCrlCrlj mouse at 1 mg/kg, iv by LC-MS/MS analysis; type: ADME, organism-based; parameters: dose 1 mg/kg, time infinity, route intravenous; details: in vivo; outline: as §2
[8] = AUC (0 to infinity) in C57BL/6NCrlCrlj mouse at 10 mg/kg, po by LC-MS/MS analysis; type: ADME, organism-based; parameters: dose 10 mg/kg, route oral, time infinity; details: in vivo
Outline: (§3)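 Male C57BL/6NCrlCrlj mice dosed orally at 10 mg/kg in 10% Cremophor EL, 5% DMSO in saline. Tail-vein blood was taken at set time points and spun to plasma. Quantified by LC-MS/MS (MRM, positive mode) with internal standard and a 1/x²-weighted calibration. Parameters came from noncompartmental analysis.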

[9] = Tmax in C57BL/6NCrlCrlj mouse at 10 mg/kg, po by LC-MS/MS analysis; type: ADME, organism-based; details: in vivo; outline: as §3
[10] = Oral bioavailability in C57BL/6NCrlCrlj mouse at 10 mg/kg by LC-MS/MS analysis; type: ADME, organism-based; details: in vivo
Outline: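 Oral dose of 10 mg/kg in 10% Cremophor EL, 5% DMSO in saline; intravenous reference of 1 mg/kg in 10% DMSO in water; male C57BL/6NCrlCrlj mice. Tail-vein plasma was quantified by LC-MS/MS. F% = (mean AUC0–inf po/dose po)/(mean AUC0–inf iv/dose iv) × 100.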

[11] = AUC (0 to infinity) in C57BL/6NCrlCrlj mouse at 30 mg/kg, po by LC-MS/MS analysis; type: ADME, organism-based; parameters: dose 30 mg/kg, time infinity, route oral; details: in vivo
[12] = Half life in C57BL/6NCrlCrlj mouse at 30 mg/kg, po by LC-MS/MS analysis; type: ADME, organism-based; details: in vivo
[13] = Tmax in C57BL/6NCrlCrlj mouse at 30 mg/kg, po by LC-MS/MS analysis; type: ADME, organism-based; details: in vivo

Cc1ncc(OC[C@@]2(c3cccc(F)c3)C[C@H]2C(=O)Nc2ccc(F)cn2)c(C)n1 [LEMBOREXANT] showed a concentration at 1 h [1] of 0.0328 µM, a Time (Mus musculus [2]) of 77.1 min and a Time (Mus musculus [3]) of 99.3 min. For the same compound, the Time (Mus musculus [4]) was 95.5 min, the IC50 (Cytochrome P450 2C8) was > 20 µM and the IC50 (Cytochrome P450 2C19) was > 20 µM. For the same compound, the IC50 (Cytochrome P450 2D6) was > 20 µM, the Time (Mus musculus [5]) was 75.3 min and the Vd [6] was 2.71 L/kg. For the same compound, the AUC(0-inf) [7] was 1.03 µg·h/mL, the AUC(0-inf) [8] was 1.91 µg·h/mL and the Tmax [9] was 0.25 h. For the same compound, the bioavailability [10] was 18.5%, the AUC(0-inf) [11] was 4.13 µg·h/mL and the half-life [12] was 1.94 h. The Tmax [13] was 1 h.
